Legend:
[1] = target: T1, C-X-C chemokine receptor type 2 (Homo sapiens, UniProt P25025); assay: Displacement of [125I]IL-8 from human CXCR2 expressed in mouse BaF3 cells by liquid scintillation counting; type: cell-based
T1 sequence (P25025 whole entry): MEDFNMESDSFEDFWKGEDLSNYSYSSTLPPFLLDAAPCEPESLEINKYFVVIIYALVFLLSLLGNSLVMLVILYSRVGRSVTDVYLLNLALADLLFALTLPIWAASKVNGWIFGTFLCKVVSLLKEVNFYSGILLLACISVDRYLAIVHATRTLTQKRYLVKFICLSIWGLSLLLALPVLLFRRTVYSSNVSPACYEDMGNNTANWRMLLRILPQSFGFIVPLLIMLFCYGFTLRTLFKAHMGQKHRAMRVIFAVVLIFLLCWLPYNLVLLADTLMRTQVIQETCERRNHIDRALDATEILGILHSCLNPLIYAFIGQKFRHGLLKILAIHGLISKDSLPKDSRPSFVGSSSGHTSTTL
Summary of the method: (§1)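 SPA competition binding with receptor-overexpressing membranes (CXCR2 or CXCR1, CXCR1 at twice the membrane amount) mixed with 2 mg/mL wheatgerm-agglutinin-coated SPA beads. Buffer was 25 mM HEPES, 3 mM MgCl2, pH 7.4; the membrane and bead mix was held on ice 5 min. Tracer was [125I]IL-8 from a 0.040 nM stock. Compounds were half-log serially diluted in DMSO. Plates were incubated 2 h at room temperature, protected from light, then counted by liquid scintillation.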

[2] = target: T2, C-X-C chemokine receptor type 1 (Homo sapiens, UniProt P25024); assay: Displacement of [125I]IL-8 from human CXCR1 expressed in mouse BaF3 cells by liquid scintillation counting; type: cell-based; summary of the method: as §1
T2 sequence (P25024 whole entry): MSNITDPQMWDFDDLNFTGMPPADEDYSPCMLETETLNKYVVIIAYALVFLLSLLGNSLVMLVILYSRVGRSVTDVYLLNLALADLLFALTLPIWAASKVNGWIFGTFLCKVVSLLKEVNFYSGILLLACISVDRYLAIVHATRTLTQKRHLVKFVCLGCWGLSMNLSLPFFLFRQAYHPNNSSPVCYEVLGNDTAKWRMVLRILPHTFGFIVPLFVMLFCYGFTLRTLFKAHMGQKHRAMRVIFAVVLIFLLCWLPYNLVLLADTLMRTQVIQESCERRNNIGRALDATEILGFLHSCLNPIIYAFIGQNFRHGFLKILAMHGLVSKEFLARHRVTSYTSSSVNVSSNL

[3] = organism: Homo sapiens; assay: Selectivity ratio of Ki for human CXCR1 to Ki for human CXCR2
Summary of the method: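 Scintillation proximity binding assays on membranes over-expressing CXCR2 or CXCR1, with CXCR1 membranes at twice the CXCR2 membrane level. Membranes were premixed with 2 mg/mL wheatgerm-agglutinin SPA beads in 25 mM HEPES, 3 mM MgCl2, pH 7.4, 5 min on ice. Half-log serial DMSO dilutions were added with [125I]IL-8 (0.040 nM stock). Plates were kept 2 h at room temperature in the dark, then read by scintillation counting.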

[4] = Metabolic stability in human liver microsomes assessed as compound remaining at 1 uM after 120 mins; type: ADME, Microsome; details: read-out: Stability
[5] = Metabolic stability in human liver microsomes assessed as half life at 1 uM; type: ADME, Microsome
[6] = Metabolic stability in rat liver microsomes assessed as half life at 1 uM; type: ADME, Microsome

Structure (SMILES) | Ki [1] | Ki [2] | Ratio Ki [3] | IC50 [1] | remaining at 2 h, 1 µM [4] | half-life at 1 µM [5] | half-life at 1 µM [6]
CCN(Nc1c(Nc2cccc(C(=O)N(C)C)c2O)c(=O)c1=O)C(=O)c1ccc(F)cc1 | 0.26 µM | > 12 µM | > 46 | – | – | – | –
CCN(CC)Nc1c(Nc2cccc(C(=O)N(C)C)c2O)c(=O)c1=O | 0.12 µM | 9.7 µM | 80 | 1.86 µM | > 50% | > 2 h | 1.4 h
CCNNc1c(Nc2cccc(C(=O)N(C)C)c2O)c(=O)c1=O | – | – | – | 5.49 µM | – | – | –
CCN(Cc1ccc(F)cc1)Nc1c(Nc2cccc(C(=O)N(C)C)c2O)c(=O)c1=O | 7.2 µM | > 12 µM | – | – | – | – | –
CCN(Nc1c(Nc2cccc(C(=O)N(C)C)c2O)c(=O)c1=O)C(C)=O | 0.32 µM | > 12 µM | – | 3.29 µM | – | – | –

Further lines, results first:

Ki [1] | Ki [2] | Ratio Ki [3] | IC50 [1] | remaining at 2 h, 1 µM [4] | half-life at 1 µM [5] | half-life at 1 µM [6] | Structure (SMILES)
0.18 µM | 6.5 µM | 40 | – | – | – | – | CCN(Nc1c(Nc2cccc(C(=O)N(C)C)c2O)c(=O)c1=O)c1ccc(OC)cc1
0.55 µM | > 12 µM | > 20 | – | – | – | – | CCN(Nc1c(Nc2cccc(C(=O)N(C)C)c2O)c(=O)c1=O)c1ccc(F)cc1
0.13 µM | 5.2 µM | 40 | – | > 50% | > 2 h | – | CCN(Nc1c(Nc2cccc(C(=O)N(C)C)c2O)c(=O)c1=O)c1ccccn1
0.11 µM | 4.1 µM | 40 | – | > 50% | > 2 h | – | CCN(Nc1c(Nc2cccc(C(=O)N(C)C)c2O)c(=O)c1=O)c1ccccc1
